MCL1-BIM inh: disrupts human MCL1 binding to BIM-BH3 peptide. Q07820. GST-MCL1 / FITC-Bim-BH3 fluorescence polarization. inhibition, % at 10.9 µM. 320,000 compounds, 0.68% hits. AID 2057;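 active means inhibition above the mean inhibition of all tested compounds plus 3 SD, set per campaign, cut at about 40% in these data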;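 further: higher means more loss of mP so more displacement of Bim peptide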
T cell HTS: T cell immune modulators affecting CD8 T cell-vesicle binding. 2C CD8+ T cell-vesicle binding, flow cytometry; stronger effect = lower value. response (vesicle binding), % at 7 µM. 330,000 compounds, 0.068% hits. AID 2052;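 active means response, share of CD8 T cells binding vesicles, and their 90th percentile fluorescence all below set limits, cut at about 80% in these data, passing the limit was not always enough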;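 further: values below 100% mean blocked vesicle binding to the CD8+ T cells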
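Read-out – percent CD8+ FL2 mean versus row control · System – murine 2C transgenic CD8+ T lymphocytes · Times – 1.5 h cell–vesicle binding at 37 °C, then 20 min icy labelling · Control set – naked vesicles low, QL9 vesicles with vehicle high · Detection – cytometric PE anti-B7-1 and Alexa647 anti-CD8 signals after 1% paraformaldehyde fixation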
Bim-Mcl-1: disrupts Bim peptide binding to human Mcl-1; Bead-based flow cytometry, Bim peptide-Mcl-1 binding; inhibition, % at 10 µM; 190,000 compounds, 0.1% hits; in the data active means inhibition above about 40%
Mcl1-Noxa inh: Mcl-1/Noxa interaction inhibition | TR-FRET Mcl-1/Noxa peptide binding, 2 h | Q07820 | inhibition, % at 21.7 µM | 220,000 compounds, 1.5% hits;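 active means compounds that cut the protein-peptide binding signal by more than 50% relative to plate controls in a single-dose test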;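 further: His-tagged Mcl-1 with rhodamine Noxa BH3 peptide and terbium anti-His antibody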
Mcl1-Bid inh: disrupts binding of human Mcl-1 to Bid peptide; TR-FRET Mcl-1/Bid-Dy647 peptide binding, 1536-well; inhibition, % at 21.7 µM; 220,000 compounds, 0.97% hits; AID 1021;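 active means compounds that cut the binding signal by more than half at the single screening dose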;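 further: His-tagged Mcl-1 with europium anti-His antibody binding Bid BH3 peptide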
DSG3 Ab inh: blocks pemphigus antibody binding to human desmoglein-3. P32926. DSG3-coupled beads, scFv-anti-DSG3-GFP binding, flow cytometry; stronger effect = lower value. binding (percent of control), % at 10 µM. 310,000 compounds, 0.48% hits. AID 588358;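 active means binding more than 3 SD below its plate's average and above zero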
Target sequence (P32926 whole entry, looked up): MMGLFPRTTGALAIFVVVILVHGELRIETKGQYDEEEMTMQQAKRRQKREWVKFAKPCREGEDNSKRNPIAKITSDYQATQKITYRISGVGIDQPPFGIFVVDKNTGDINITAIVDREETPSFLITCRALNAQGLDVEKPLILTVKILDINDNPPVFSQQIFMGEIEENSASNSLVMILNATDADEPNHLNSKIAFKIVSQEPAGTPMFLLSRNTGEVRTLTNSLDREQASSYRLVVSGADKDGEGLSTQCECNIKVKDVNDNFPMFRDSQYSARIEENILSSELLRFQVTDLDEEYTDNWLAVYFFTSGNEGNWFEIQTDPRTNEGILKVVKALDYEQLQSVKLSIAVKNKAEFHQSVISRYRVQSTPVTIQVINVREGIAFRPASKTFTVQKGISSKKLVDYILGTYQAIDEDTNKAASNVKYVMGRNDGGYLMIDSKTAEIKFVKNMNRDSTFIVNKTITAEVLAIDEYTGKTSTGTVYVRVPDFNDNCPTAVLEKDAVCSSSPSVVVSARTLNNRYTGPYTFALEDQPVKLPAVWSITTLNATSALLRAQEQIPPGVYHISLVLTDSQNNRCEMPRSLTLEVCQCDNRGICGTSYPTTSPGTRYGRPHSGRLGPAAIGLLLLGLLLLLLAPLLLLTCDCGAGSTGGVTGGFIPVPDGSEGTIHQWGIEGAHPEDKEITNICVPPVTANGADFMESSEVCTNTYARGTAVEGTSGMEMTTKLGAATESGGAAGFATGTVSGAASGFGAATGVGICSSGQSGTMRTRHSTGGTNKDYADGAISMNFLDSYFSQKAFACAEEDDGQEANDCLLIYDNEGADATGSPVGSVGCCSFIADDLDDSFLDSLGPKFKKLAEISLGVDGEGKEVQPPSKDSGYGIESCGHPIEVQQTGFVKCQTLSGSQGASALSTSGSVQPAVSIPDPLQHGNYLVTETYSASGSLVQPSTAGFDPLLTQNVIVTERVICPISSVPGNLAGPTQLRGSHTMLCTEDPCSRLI
Of the large screens only hits and unclear results are named; the others gave an inactive call. A selection: hits, their analogues and other compounds. The true share with any hit is near 2.3%.

O=C(CC(O)c1ccncc1)c1ccccc1O (stereo not given)	none (no result: MCL1-BIM inh, T cell HTS, Bim-Mcl-1, Mcl1-Noxa inh, Mcl1-Bid inh)
CCN(CC)CCn1nc2c3c(cccc3c1=O)-c1ccccc1-2	Mcl1-Noxa inh 70
COc1cccc(/C=C2\SC(=O)NC2=O)c1OCc1ccc(C(=O)O)cc1	none
Cc1[nH]n(-c2ncc(-c3ccccc3)s2)c(=O)c1C(c1ccc(Br)cc1)C(C#N)C#N (stereo not given)	Mcl1-Noxa inh 78
CC(=O)c1cnc(N(C)C)s1	none
Cc1ccc(NC(=O)C(=O)Nc2ccc(C)cn2)nc1	none
Cc1cccc(-n2ncc3c(N4CCCC4)ncnc32)c1	T cell HTS 0.0
COc1ccc(C(=O)/C=C/C(=O)N(CC(=O)NCCC(C)C)Cc2cccs2)c(O)c1	Mcl1-Noxa inh 66 (no result: MCL1-BIM inh, T cell HTS)
COc1ccc(C(=O)Nc2ccc(S(=O)(=O)Nc3cc(C)nc(C)n3)cc2)c(OC)c1	Mcl1-Noxa inh 63
CN(c1ccc(C(=O)Nc2ccccn2)cc1)S(=O)(=O)c1ccccc1	T cell HTS 57.0
COc1cc(/C=N/NC(=O)c2nc(-c3ccccc3)n(-c3ccccc3)n2)ccc1O	none
CCCCC(=O)c1ccc(O)cc1	none
C=CC[C@@H](CC(=O)OC(C)(C)C)C(=O)OC[C@@H]1CCCN1C(=O)[C@H](CC=C)CC(=O)NCCO	none (no result: MCL1-BIM inh, Bim-Mcl-1, Mcl1-Noxa inh, Mcl1-Bid inh)
N#C/C(=C\c1cccc(Br)c1)C(=O)N1CCCCC1	none (no result: Bim-Mcl-1, Mcl1-Noxa inh, Mcl1-Bid inh)
COc1ccccc1C(=O)Nc1ccc(S(=O)(=O)Nc2cc(C)nc(C)n2)cc1	none
CN(C)c1ncnc2c1NC1=C(S2)C(=NCCCC(=O)O)CC(C)(C)C1	none
CSc1ccc(CNC(=O)C2CCC(=O)N(CCc3ccc(Cl)cc3)C2)cc1 (stereo not given)	none (no result: MCL1-BIM inh, T cell HTS, Bim-Mcl-1, Mcl1-Noxa inh, Mcl1-Bid inh)
Cc1cc(C)c(S(=O)(=O)/N=C2/C=C(SCC(=O)O)C(=O)c3ccccc32)cc1C	Mcl1-Noxa inh 86.6 (no result: MCL1-BIM inh, T cell HTS)
CCOc1ccc(C(=O)Nc2ccc(-c3nc4ccccc4[nH]3)cc2)cc1[N+](=O)[O-]	Mcl1-Noxa inh 58, Mcl1-Bid inh 55
O=C(Oc1ccc(/C=N/Nc2ccccc2)cc1)c1ccccc1	DSG3 Ab inh inconclusive
COc1ccc(/C=N/NC(=O)c2nc(-c3ccccc3)cc(-c3ccccc3)n2)cc1	none
CCOCc1nnc(NC(=O)CS(=O)(=O)c2ccc(C)cc2)s1	none (no result: Bim-Mcl-1, Mcl1-Noxa inh, Mcl1-Bid inh, DSG3 Ab inh)
COc1cc(/C=N/Nc2nc(C)nc3c2cnn3-c2ccccc2)ccc1O	Mcl1-Noxa inh 73.8 (no result: MCL1-BIM inh, T cell HTS)
CC(=O)C1=C(C)OC(N)=C(C#N)C1c1ccncc1 (stereo not given)	MCL1-BIM inh 41.5 (no result: DSG3 Ab inh)
Cc1ccc(-c2nc3ccccc3c(=O)o2)cc1	none (no result: Bim-Mcl-1, Mcl1-Noxa inh, Mcl1-Bid inh)
Cc1ccc(C(=O)C(C)OC(=O)Cn2c(C)csc2=O)cc1 (stereo not given)	none (no result: Bim-Mcl-1, Mcl1-Noxa inh, Mcl1-Bid inh)
Cc1ccc(NC(=O)c2cccnc2)cc1C	DSG3 Ab inh 15.5 (no result: Bim-Mcl-1, Mcl1-Noxa inh, Mcl1-Bid inh)
COc1ccccc1NC(=O)CN1CCN(CC(=O)Nc2ccc(C)c(F)c2)CC1	none (no result: Bim-Mcl-1, Mcl1-Noxa inh, Mcl1-Bid inh)
CC(=O)c1ccc(NC(=O)Cn2cnc(S(=O)(=O)N3CCc4ccccc43)c2)cc1	DSG3 Ab inh 79.2 (no result: Bim-Mcl-1, Mcl1-Noxa inh, Mcl1-Bid inh)
Cc1ccc2cccc(Oc3ncnc4scc(-c5ccc(Cl)cc5)c34)c2n1	Mcl1-Bid inh 99.0
CC(C)C[C@@H](CNCC(=O)[C@H](CC(C)C)NC(=O)c1[nH]cnc1C(=O)N[C@@H](C)CN)NC(=O)c1nc[nH]c1C(=O)N[C@@H](CC(=O)O)C(=O)O	none (no result: MCL1-BIM inh, T cell HTS, Bim-Mcl-1, Mcl1-Noxa inh, Mcl1-Bid inh)
O=C(Nc1cccc(NC(=O)c2cccnc2)c1)c1cccnc1	none
CN(Cc1nc(-c2ccccc2)no1)C(=O)c1ccco1	none (no result: Bim-Mcl-1, Mcl1-Noxa inh, Mcl1-Bid inh)
CN(C)CCOc1ccccc1C(C)(C)C	Mcl1-Bid inh 63.3
O=C(NCC(=O)N1CCN(Cc2c(F)cccc2Cl)CC1)c1cccs1	none (no result: MCL1-BIM inh, T cell HTS, Bim-Mcl-1, Mcl1-Noxa inh, Mcl1-Bid inh)
COc1ccc(N2CCN(Cc3oc(CO)cc(=O)c3O)CC2)cc1	MCL1-BIM inh 42
Cc1cccc(N2CCN(C(=S)Nc3ccc4nc(N5CCN(C)CC5)cc(C)c4c3)CC2)c1C	Mcl1-Bid inh 85 (no result: MCL1-BIM inh, T cell HTS)
CC(NC(=O)CCc1ccccc1)c1ccc2c(c1)OCO2 (stereo not given)	none (no result: Bim-Mcl-1, Mcl1-Noxa inh, Mcl1-Bid inh)
COc1cc(/C=N/NC(=O)c2ccc(CN3C(=O)c4cccc5cccc3c45)cc2)cc(OC)c1O	Mcl1-Noxa inh 76 (no result: Bim-Mcl-1)
O=C(/C=C/c1ccc(O)c(O)c1)O[C@H](Cc1ccc(O)c(O)c1)C(=O)O	Mcl1-Noxa inh 92.5 (no result: MCL1-BIM inh, T cell HTS, Bim-Mcl-1, DSG3 Ab inh)
C=C(C(=O)Oc1ccccc1C(C)(C)C)c1ccccc1	none (no result: Bim-Mcl-1, Mcl1-Noxa inh, Mcl1-Bid inh, DSG3 Ab inh)

Screening data (PubChem BioAssay)
